# Rows were chosen to be rich in hits. Some 0.99% of all compounds tested hit in one or more screens of this group.
# MT1-MMP act inh = MT1-MMP (human) activation inhibition | GFP/RFP ratio change, % at 20 µM | 0.061% of 360,000 active | HT1080 RFP-PRO-GFP cells, GFP/RFP ratio fluorescence, overnight; percent of plate control window, DMSO zero | P50281;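 active = GFP/RFP ratio change of at least 30% with cell ATP level not reduced by more than half and red fluorescence within 50% of control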
#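 Assay system: HT1080 RFP-PRO-GFP cells. Benchmarks: DMSO vehicle wells and RFP-L50D-GFP reporter cell wells. Times: overnight cell settling, then overnight compound exposure, 37 °C, 5% CO2. Compound: 20 µM single dose, 1% DMSO. Read-out basis: GFP/RFP fluorescence ratio.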
# NOD2 RIPK2 PPI = NOD2-RIPK2 protein interaction inhibition. O43353. 0.38% of 360,000 active. CHO BLA complementation NOD2-RIPK2, CCF4 ratio. inhibition, % at 4.98 µM; in the data active = inhibition above about 21%;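 also: 0% = vehicle only and 100% = reference blocker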
# TLR4 MyD88 comp = TLR4-MyD88 interaction inhibition in cells | O00206+Q99836 | HeLa CL3-4 TLR4/MyD88 BLA complementation, FRET ratio | inhibition, % at 8.4 µM | 0.18% of 200,000 active | AID 861; in the data active = inhibition above about 25%;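 also: 0% = vehicle and 100% = reference inhibitor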
# SKN-1 block = inhibitors of C. elegans SKN-1 | inhibition, % at 21.8 µM | 0.49% of 360,000 active | C. elegans VP596 Pgst-4::GFP/RFP ratio, acrylamide-induced, 24 h;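 active = interference check ratio from 0.5 to 1.5 plus GFP to RFP signal ratio inhibition reaching or exceeding a fixed threshold, cut at about 30% in these data, passing the limit was not always enough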
# TLR9-MyD88 block = TLR9-MyD88 interaction inhibition; 0.21% of 340,000 active; inhibition, % at 4.98 µM; Q9NR96+Q99836; CHO BLA complementation TLR9-MyD88, CCF4 FRET ratio;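 active = inhibition above the mean over all tested compounds plus 3 SD, cut at about 21% in these data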;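 also: 0% = DMSO only wells and 100% = clavulanate BLA inhibitor control wells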
# The depositor's hits bear a star; / = no result shown.
SMILES,MT1-MMP act inh,NOD2 RIPK2 PPI,TLR4 MyD88 comp,SKN-1 block,TLR9-MyD88 block
O=C(CSc1ncnc2scc(-c3ccc(Cl)cc3)c12)NCc1ccc2c(c1)OCO2,-2,-4,-9,46*,-6
Clc1ccc(C=Cc2ccccn2)cc1,0,-6,/,72*,-1
Cc1cnc(C(=O)OCC(=O)c2ccc(F)cc2)cn1,-1,-7,/,-3,1
COC(=O)c1ccc(CN2CCCC(C(=O)c3ccccc3OC)C2)cc1 (stereo not drawn),0,-6,/,20,0
COC(=O)C(NS(=O)(=O)c1ccc(C)cc1)c1ccccc1 (stereo not drawn),7,-4,-3,2,8
CCOC(=O)c1c(C)[nH]c(O)c1C=Nc1ccc(Cl)cc1,-34,-1,7,32,-7
Clc1cccc(/C=N/N2CCN(Cc3ccccc3)CC2)c1,10,-12,/,44*,-1
Clc1ccc(OCCCCSc2ncccn2)cc1,2,-2,-9,91*,2
O=S(=O)(Nc1ccc(Cl)cc1)c1ccc2c(c1)CCO2,2,-12,/,15,4
CC(C)c1ccc(N(CCc2ccccn2)C(=O)C(C)(C)C)cc1,-5,-10,/,-2,-14
COc1ccc(OC(=O)COc2ccc(C)cc2)cc1,-2,-14,3,4,-6
COc1nc(Cl)cn(-c2ccc(C)cc2)c1=O,5,4,-7,0,5
N/C(=N\OC(=O)Cc1cccs1)c1ccc(Br)cc1,1,-1,-5,61*,0
Cc1cccc(/C=C/C(=O)c2ccc(NC3=NCCCS3)cc2)c1,-10,1,12,60*,6
CCCC(C)C(=O)NCc1ccccc1OC (stereo not drawn),8,-12,-1,41*,9
Cc1c(C#N)c(O)n(CCO)c(=O)c1N=Nc1ccccc1,6,-7,/,40*,3
Cc1cc2cc(CNC(=O)c3cccc([N+](=O)[O-])c3)ccc2n1C,-1,-10,8,47*,8
CCc1ccc(OCc2cnc(Cl)s2)cc1,2,-2,-7,16,-1
Cc1ccc(N2C(=O)NC(NS(=O)(=O)c3ccccc3)(C(F)(F)F)C2=O)cc1 (stereo not drawn),-3,-4,/,5,0
Cc1cc([N+](=O)[O-])ccc1NCc1ccccc1,-1,-3,-8,37*,-6
CCCN1C2CCCC1CC(NC(=O)c1ccc(F)cc1)C2 (stereo not drawn),0,2,16,56*,4
O=C(Nc1cccc(-c2csc(Nc3cccc(C(F)(F)F)c3)n2)c1)c1ccccc1,7,-2,/,17,-6
Cc1cc(C)n2c(=O)c3ccc(Cl)cc3nc2c1C#N,-2,-6,1,7,0
Nc1cc(Cl)ccc1C(=O)OCC(=O)NCc1cccs1,0,-6,/,-21,9
Cc1cc2cc(CNC(=O)c3ccc(S(=O)(=O)N4CCOCC4)cc3)ccc2n1C,35,5,4,45,6
SMILES,MT1-MMP act inh,NOD2 RIPK2 PPI,TLR4 MyD88 comp,SKN-1 block,TLR9-MyD88 block
Clc1ccsc1-c1ccc2ccccc2n1,-5,-3,-10,90*,4
CCCCC(=O)N/N=C/c1ccc(-c2ccc([N+](=O)[O-])cc2)o1,-1,9,20,-3,17
Cc1ccc2cc3cc(C(=O)N4CC(C)CC(C)C4)oc3nc2c1 (stereo not drawn),3,4,3,39*,2
COc1ccccc1[C@@H]1C(c2cccc(Cl)c2)=NN(c2ccccc2)[C@H]1C(=O)N1CCOC1=O,-2,7,-10,4,5
NC(=O)c1cc(N)ccc1N1CCCC1,7,-17,-5,60*,3
CN(N=Cc1ccc([N+](=O)[O-])cc1)c1ccccn1,-2,3,/,48*,-5
CCN(C(=O)COC(=O)c1cc(-c2cccc3ccccc23)nc2ccccc12)C1CCS(=O)(=O)C1 (stereo not drawn),-5,-4,2,39*,14
Cn1c(=O)c([N+](=O)[O-])c(NCCCn2ccnc2)c2ccccc21,3,-2,/,-13,-6
N#C/C(=C/c1ccc(-c2cc(C(=O)O)cc(C(=O)O)c2)o1)c1nc2ccccc2s1,/,/,3,/,/
CCCCCCCCNc1ncnc2ccccc12,2,-11,-1,51*,-10
CC(=O)N1N=C(N)SC1(C)C,-2,-5,-18,4,-5
O=C(c1ccccc1)C(CCC(CN1CCOCC1)C(=O)c1ccccc1)CN1CCOCC1 (stereo not drawn),-3,30*,4,-14,10
Cc1cccc(-c2nc(CN3CCN(Cc4cccc(F)c4)CC3)c(C)o2)c1,-3,-10,/,13,-4
CCC(=O)N1CCN(c2ccc(NC(=O)c3ccc([N+](=O)[O-])o3)cc2Cl)CC1,8,20,6,-2,7
CC[C@]12C(=O)N(C)C[C@H]([C@@H]3C(=O)N(C)C(=O)[C@@H]31)N2C(=O)c1ccccc1,-5,-45,/,-5,0
COCCCNC(=O)c1ccccc1Oc1ccccc1,-1,3,-5,4,-1
O=[N+]([O-])c1ccc2nc(-c3ccc(Cl)cc3)n(OCc3ccccc3)c2c1,3,-6,8,41*,5
COc1ccc(-c2cn(-c3ccc(C)cc3)c(=O)n2CC(=O)Nc2ccc(OC)cc2OC)cc1,0,4,-2,38*,0
Cc1cc(NC(=O)CCS(=O)(=O)c2nc(-c3ccccc3)cc(C(F)(F)F)n2)no1,-3,23*,/,5,11
O=C(c1ccccc1)c1cc([N+](=O)[O-])ccc1N1CCOCC1,14,11,9,7,3
Cc1c(C)n(C)c2ccc(C(=O)NCCCN(C)C3CCCCC3)cc12,7,15,/,38*,-8
CCOc1ccc(NC(=O)CCN2CCN(C)CC2)cc1,-2,0,/,37*,-1
O=C(NC(c1ccc(-c2ccccc2)cc1)c1cnccn1)C1CCN(Cc2cccs2)CC1 (stereo not drawn),3,-3,/,46*,/
CCOC(=O)c1c(C)[nH]c(O)c1C=Nc1ccc(C(F)(F)F)cc1,-53,-1,6,60*,6
CCn1c(C)c(C)c2cc(C(=O)N3CCc4ccccc4C3)ccc21,-5,10,/,42*,-1
COCCN(C(=O)/C=C/c1cccc([N+](=O)[O-])c1)c1c(N)n(Cc2ccccc2)c(=O)[nH]c1=O,-2,-9,/,10,0
C#CCN1C(=O)S/C(=C/C=C/c2ccc(N(C)C)cc2)C1=O,0,2,-5,47*,7
Cc1cc(OCc2nc3ccccc3s2)ccc1N,-2,4,/,12,12
Cn1ncc2c(NCCc3ccccc3)nc(Cl)nc21,1,3,/,35*,-3
CN(C)c1ccc(/C=C2\CCC/C(=C\c3ccccc3)C2=O)cc1,-51,-4,13,24,17

# Source: PubChem (several laboratories)
